# High-throughput results as filed in PubChem BioAssay.
# MBD2 inh: inhibitors of MBD2 binding to methylated DNA, primary screen, biochemical, TR-FRET, DNA-binding domain, human | Methyl-CpG-binding domain protein 2 (Homo sapiens), Q9UBB5 | MBD2 binding to methylated oligonucleotide | inhibition, % at 4.4 µM | actives 0.31% (n = 370,000) | AID 686964, 2013; in the data active means inhibition above about 13%
# Target sequence (Q9UBB5 whole entry, looked up, the tested form may be a part): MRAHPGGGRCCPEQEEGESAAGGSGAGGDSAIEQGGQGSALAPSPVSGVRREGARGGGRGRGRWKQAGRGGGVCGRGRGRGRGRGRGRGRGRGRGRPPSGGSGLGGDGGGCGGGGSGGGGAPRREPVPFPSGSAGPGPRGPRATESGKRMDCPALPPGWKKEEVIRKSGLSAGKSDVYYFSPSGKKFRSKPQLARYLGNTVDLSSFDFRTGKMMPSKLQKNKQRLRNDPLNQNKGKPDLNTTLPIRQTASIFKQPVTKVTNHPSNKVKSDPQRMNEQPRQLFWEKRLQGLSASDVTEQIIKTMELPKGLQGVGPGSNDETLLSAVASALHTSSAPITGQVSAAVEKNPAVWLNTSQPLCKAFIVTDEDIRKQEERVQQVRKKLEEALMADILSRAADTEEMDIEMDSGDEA
# UHRF1 binding: UHRF1 methylated DNA binding inhibitors, primary screen, counter-screen for MBD2 inhibitor project, biochemical, TR-FRET, human UHRF1, single concentration. UHRF1 binding to methylated oligo. inhibition, % at 4.4 µM. actives 0.75% (n = 370,000); in the data active means inhibition above about 21%;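 further: UHRF1 SRA domain binding a hemimethylated CpG hairpin DNA probe; 0% = median of test compound wells and 100% = reference inhibitor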
# NSD2 inh: NSD2 histone methyltransferase inhibitors, primary screen, biochemical, AlphaScreen, single concentration, set 2; Histone-lysine N-methyltransferase NSD2 (Homo sapiens), O96028; NSD2 peptide methylation, 120 min; inhibition, % at 12.5 µM; actives 0.54% (n = 310,000); in the data active means inhibition above about 50%
# Casp6 inh: human caspase-6 inhibitors, primary screen, biochemical, VEID-R110 fluorescence, single point, set 2 | P55212 | inhibition, % at 12.5 µM | actives 0.53% (n = 350,000) | purified caspase-6, Z-VEID-R110 cleavage fluorescence | AID 686996, 2013;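 active means mean inhibition across replicates at least about 35%, with every replicate also reaching that limit, limit read from the data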;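 further: 0% = median of neutral control wells and 100% = no fluorescence left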
# LEDGF integ inh: blockers of LEDGF/p75-dependent integrase strand transfer – biochemical, TR-FRET, high throughput, primary screen; HIV-1 integrase (with human LEDGF/p75); TR-FRET IN-LEDGF/p75 DNA integration, Eu/Cy5; inhibition, % at 3.7 µM; actives 0.64% (n = 370,000); AID 743269, 2014;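 active means inhibition above the screen-wide mean plus 3 SD, cut at about 13% in these data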;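 further: signal is the Cy5 over europium emission ratio at 671 and 618 nm; 0% = plate median of compound wells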
# TDP2 absorb: human TDP2 enzyme inhibitors, primary screen, biochemical, epi absorbance, recombinant enzyme; Tyrosyl-DNA phosphodiesterase 2 (Homo sapiens), O95551; T5PNP hydrolysis, p-nitrophenol absorbance 415 nm; inhibition, % at 12.8 µM; actives 0.34% (n = 370,000);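 active means inhibition above the mean of all tested compounds plus 3 SD, set per campaign, cut at about 25% in these data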;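 further: 0% = DMSO with enzyme and 100% = buffer with substrate but no TDP2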
#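 Test system: Human TDP2 enzyme | Reagent: 5 mM T5PNP | Compound dosing: 12.8 µM single point, 1% DMSO | Incubation: Enzyme reaction with compound for 2 h at 37 °C | Technique: p-Nitrophenol epi absorbance | Read-out: % inhibition relative to enzyme-containing and enzyme-free wells | Benchmarks: High control without enzyme, low control DMSO plus TDP2 | Replicates: Singlicate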
# AlphaScreen art: AlphaScreen signal interference with preloaded methylated product, dose response, artefact control for NSD2 inhibitor project, biochemical, cherry-picked samples | actives 9.4% (n = 1,500) | AC35, µM (highest dose often 10 µM), for inactives: top-dose activity change, negative = signal loss | AID 1053174, 2014 | shares compounds with NSD2 inh | AlphaScreen artifact counterscreen, preloaded methylated H4 peptide; call rule not given here
# * hit, by the source's call; . = no result given. Compounds with a hit are over-represented: about 1.8% of the library has one in this group of screens.
SMILES,MBD2 inh,UHRF1 binding,NSD2 inh,Casp6 inh,LEDGF integ inh,TDP2 absorb,AlphaScreen art
CC(NC(=O)COC(=O)c1ccc([N+](=O)[O-])s1)c1ccccc1 (stereo not drawn),0,1,66*,.,6,-5,-5%
COc1ccc2c3c(n(C)c2c1)[C@@H](CO)N(CC1CC1)CC31CCN(S(=O)(=O)c2cn(C)cn2)CC1,.,.,.,-4,.,.,.
O=S(=O)(c1ccc2ccccc2c1)N1CCOCC1,-3,-3,7,-5,2,5,.
CC(=O)c1ccc(N2CCN(C(=O)[C@H](C)NC(=O)c3ccccc3Cl)CC2)cc1,-4,2,65*,-4,1,14,-2%
COc1ccc(C2c3ccsc3CCN2C(C)=O)cc1 (stereo not drawn),-2,0,6,0,0,5,.
CCN1CCN(Cc2ccc(NC(=O)c3ccc(C)c(NC(=O)c4nccn4C)c3)cc2C(F)(F)F)CC1,8,3,.,-8,4,-2,.
CCNC1CCC(Nc2ccnc3cc(Cl)ccc23)CC1 (stereo not drawn),5,6,89*,-9,1,13,-5%
Cc1cccnc1NC(=O)C1CCCN1S(=O)(=O)c1ccc(Cl)cc1 (stereo not drawn),3,1,0,5,2,11,.
CCN1CCC(CNCc2cn(-c3ccc(OC)cc3)nc2-c2ccccc2Cl)C1 (stereo not drawn),-4,3,75*,-78,-2,4,-4%
COCCCNC(=O)COc1ccc(Cl)c(C)c1,2,5,56*,.,1,-2,4%
O=C(Nc1nc(-c2ccc(Br)cc2)cs1)c1cccnc1,-5,4,-1,-1,1,7,.
Nc1nc(=S)c2ncn(C3OC(CO)C(O)C3O)c2[nH]1 (stereo not drawn),5,7,52*,.,9,13,-9%
COc1cccc2c1C(=N)c1c(O)c3c(c(O)c1C2=O)CC(O)(C(C)=O)CC3OC1CC(N)C(O)C(C)O1 (stereo not drawn),.,.,56*,.,.,.,8.5µM*
CCc1ccc2cccc3c2c1N=CN3C,-8,-4,112*,61*,-11,13,0%
O=C(CCS(=O)(=O)c1cc2c(cc1Cl)NC(=O)CO2)NCc1ccccc1,2,5,-4,-2,-2,-15,.
C[C@H]1CN([C@@H](C)CO)C(=O)c2cc(NS(=O)(=O)c3cn(C)cn3)ccc2O[C@@H]1CN(C)C(=O)Nc1ccc(C(F)(F)F)cc1,.,.,.,1,.,.,.
Cc1ccc(C(=O)Nc2ccc(CC(=O)O)cc2)o1,3,6,126*,.,2,1,-3%
O=C(NC(c1ccc(Cl)cc1)c1cc(Cl)c2cccnc2c1O)c1cccnc1 (stereo not drawn),1,4,63*,.,-3,-1,-4%
CCOc1ccc(-n2cnc3sc4c(c3c2=O)CCCC4)cc1,5,0,58*,-1,-3,-16,0%
C[C@@H]1CN([C@@H](C)CO)S(=O)(=O)c2ccc(C#Cc3ccc(F)cc3)cc2O[C@@H]1CN(C)S(=O)(=O)c1ccc(F)cc1,.,.,.,5,.,.,.
O=C(c1ccccc1)c1cc2ccccc2oc1=O,-1,1,113*,.,3,-15,0%
